In ChEMBL document CHEMBL1250451, “Mechanistic insights into a Ca2+-dependent family of alpha-mannosidases in a human gut symbiont” (Nat Chem Biol, 2010):

Tests used:
Type in all cases: protein assay
[1] = molecular target: T1, Alpha-1,2-mannosidase (BT_2199) (Bacteroides thetaiotaomicron, UniProt Q8A5N9); experiment: Inhibition of Bacteroides thetaiotaomicron GH92 alpha-mannosidase 2199 assessed as reduction of mannose release using 4NP-mannopyranoside substrate
T1 sequence (Q8A5N9 whole entry): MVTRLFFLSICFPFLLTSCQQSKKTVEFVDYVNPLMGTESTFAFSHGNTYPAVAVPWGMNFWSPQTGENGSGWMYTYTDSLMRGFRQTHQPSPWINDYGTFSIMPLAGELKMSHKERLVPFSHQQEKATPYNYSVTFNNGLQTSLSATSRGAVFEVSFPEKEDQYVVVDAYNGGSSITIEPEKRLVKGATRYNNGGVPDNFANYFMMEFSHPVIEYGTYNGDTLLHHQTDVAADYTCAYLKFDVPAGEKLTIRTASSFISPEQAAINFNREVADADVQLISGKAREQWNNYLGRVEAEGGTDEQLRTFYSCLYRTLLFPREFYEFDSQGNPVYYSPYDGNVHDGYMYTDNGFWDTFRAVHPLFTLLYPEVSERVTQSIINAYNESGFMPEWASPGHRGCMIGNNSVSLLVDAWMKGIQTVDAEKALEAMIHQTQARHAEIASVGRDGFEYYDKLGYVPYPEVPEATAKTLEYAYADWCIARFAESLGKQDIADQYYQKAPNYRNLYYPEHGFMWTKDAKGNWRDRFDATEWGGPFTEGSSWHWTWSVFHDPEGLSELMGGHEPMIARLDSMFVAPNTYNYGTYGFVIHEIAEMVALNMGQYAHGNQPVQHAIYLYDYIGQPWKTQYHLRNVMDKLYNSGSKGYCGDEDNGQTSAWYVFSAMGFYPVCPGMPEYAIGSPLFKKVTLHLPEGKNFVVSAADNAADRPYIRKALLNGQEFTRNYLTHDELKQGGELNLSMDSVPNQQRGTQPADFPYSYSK
Method in brief: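 Recombinant enzymes expressed in E. coli. Bt3990 was purified by IMAC, anion exchange and size exclusion; Bt2199 by IMAC only. Ki was measured with at least five inhibitor concentrations at a substrate concentration ≪ Km for each enzyme. Ki was taken as the x-axis intercept of a plot of […] against inhibitor concentration.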

[2] = substrate: O=[N+]([O-])c1ccc(O[C@H]2O[C@H](CO)[C@@H](O)[C@H](O)[C@@H]2O)cc1; experiment: Activity of Bacteroides thetaiotaomicron GH92 alpha-mannosidase GH92 alpha-mannosidase 3773 assessed as mannose release after 16 hrs by HPLC
[3] = substrate: O=[N+]([O-])c1ccc(O[C@H]2O[C@H](CO)[C@@H](O)[C@H](O)[C@@H]2O)cc1; experiment: Ratio of Kcat to Km for Bacteroides thetaiotaomicron GH92 alpha-mannosidase GH92 alpha-mannosidase 3773 assessed as mannose release after 16 hrs by HPLC
[4] = substrate: O=[N+]([O-])c1ccc(O[C@H]2O[C@H](CO)[C@@H](O)[C@H](O)[C@@H]2O)cc1; experiment: Ratio of Kcat to Km for Bacteroides thetaiotaomicron GH92 alpha-mannosidase GH92 alpha-mannosidase 3527 assessed as mannose release after 16 hrs by HPLC
[5] = substrate: O=[N+]([O-])c1ccc(O[C@H]2O[C@H](CO)[C@@H](O)[C@H](O)[C@@H]2O)cc1; experiment: Activity of Bacteroides thetaiotaomicron GH92 alpha-mannosidase GH92 alpha-mannosidase 3527 assessed as mannose release after 16 hrs by HPLC
[6] = substrate: O=[N+]([O-])c1ccc(O[C@H]2O[C@H](CO)[C@@H](O)[C@H](O)[C@@H]2O)cc1; experiment: Ratio of Kcat to Km for Bacteroides thetaiotaomicron GH92 alpha-mannosidase GH92 alpha-mannosidase 1769 assessed as mannose release after 16 hrs by HPLC
[7] = substrate: O=[N+]([O-])c1ccc(O[C@H]2O[C@H](CO)[C@@H](O)[C@H](O)[C@@H]2O)cc1; experiment: Activity of Bacteroides thetaiotaomicron GH92 alpha-mannosidase GH92 alpha-mannosidase 1769 assessed as mannose release after 16 hrs by HPLC
[8] = substrate: O=[N+]([O-])c1ccc(O[C@H]2O[C@H](CO)[C@@H](O)[C@H](O)[C@@H]2O)cc1; experiment: Activity of Bacteroides thetaiotaomicron GH92 alpha-mannosidase GH92 alpha-mannosidase 2629 assessed as mannose release after 16 hrs by HPLC
[9] = substrate: O=[N+]([O-])c1ccc(O[C@H]2O[C@H](CO)[C@@H](O)[C@H](O)[C@@H]2O)cc1; experiment: Ratio of Kcat to Km for Bacteroides thetaiotaomicron GH92 alpha-mannosidase GH92 alpha-mannosidase 2629 assessed as mannose release after 16 hrs by HPLC
[10] = substrate: O=[N+]([O-])c1ccc(O[C@H]2O[C@H](CO)[C@@H](O)[C@H](O)[C@@H]2O)cc1; experiment: Activity of Bacteroides thetaiotaomicron GH92 alpha-mannosidase GH92 alpha-mannosidase 2111 assessed as mannose release after 16 hrs by HPLC
[11] = substrate: O=[N+]([O-])c1ccc(O[C@H]2O[C@H](CO)[C@@H](O)[C@H](O)[C@@H]2O)cc1; experiment: Ratio of Kcat to Km for Bacteroides thetaiotaomicron GH92 alpha-mannosidase GH92 alpha-mannosidase 2111 assessed as mannose release after 16 hrs by HPLC

With O=C1N[C@@H]2[C@@H](O)[C@@H](O)[C@H](O)[C@@H](CO)N2C1=O [KIFUNENSINE] the Ki [1] was 230 µM.

B1: Alpha-1,2-mannosidase, putative (BT_3773) (Bacteroides thetaiotaomicron), Q8A193 (protein)
chain: MNAFKLLMAASCFLGLATSGVAKQDYSKSEGLLQYVDPYIGSGFHGHVFVGTSVPYGMVQLGPNNIHKGWDWCSGYHYSDSILIGFSHTHLSGTGCTDLGDILIMPLNEIRTPRGNQDDIRDGYASKYSHDNEIARPEYYSLILDRYNIKAELTATDRVGFHRYTYPEGKPVSILIDLREGNGSNAYDSYIRKVDDYTVEGYRYVRGWSPSRKVYFVLKSDQKIEKFTAYDDNTPKLWDQLKVESVKSVLTFGNVKEVKIKVAISSVSCDNAAMNLQAELSHWDFDKVVKMSSDRWNKQLDKMTVESDDEAAKRVFYTAHYHTMIAPTLYCDVNGEYRGMNDMIYTDPKKANYTTLSLWDTYRALNPLMTIIQPEMVDNVINSMLSIYRQQDKLPIWPLMSGETNCMPGYSSVPVIADAYLKGFTGFDAEEALTAMKATATYEGQNGVPYVMAKGYIPADKIHEATSIAMEYAVDDWGIAAMAQKMGKTADYETFSKRAHYYKNYFDSSIHFIRPKLEDGSWRTPYDPARSIHGVGDFCEGNGWQYTFFAPQDPYGLISLFGGDKPFTSKLDSFFTNNDSMGEGASSDITGLIGQYAHGNEPSHHIAYLYTYAGEQWKTAEKVRFIMSDFYTDQPDGIIGNEDCGQMSAWYLLSAMGFYQVNPSDGVFAFGSPRFKKIEVKVRGGKVFTVEAPNNSKDNIYIQKVYLNGKPYHKSYITYDDIINGSTLKFEMGKKPAKNFGKASANRPIVLNK
With B1 the Km [2] was “Not Active”, the kcat [2] was “Not Active” and the kcat/Km [3] was “Not Active”.

B2: Alpha-1,2-mannosidase (BT_3527) (Bacteroides thetaiotaomicron), Q8A1Y1 (protein)
chain: MKKLALLAFTLFSAWNMDAKTITGPVDYVSPLVGTQSKHALSTGNTYPAIALPWGMNFWVPQTGKMGDGWAYTYDADKIRGFKQTHQPSPWINDYGQFSIMPITGKAVFDQDQRASWFSHKAETATPYYYKVYLADHDVVTEIAPTERAAAFRFTFPENDHSYVVVDAFDNGSFVKVIPSENKIIGYTTKNSGGVPANFKNYFVLEFDKPFTYTAAVANGNIDTNKLEANDKHAGALIGFKTRKGEQVNVRVASSFISPEQAELNLKELGKDNIDQIAAKGRKVWNDVLGRIEVEDDDIDHLRTFYSCLYRSVLFPRSFYEIDAKGDIVHYSPYNGEVLPGYMFTDTGFWDTFRCLFPFLNLMYPSMNMKMQEGLVNTYKESGFLPEWASPGHRGCMVGNNSASVVADAYLKGLKGYDIETLWEAVKHGANAVHPQVSSTGRLGYDYYNKLGYVPYNVGINENAARTLEYAYNDWCIYQLGKALNKPKKEIEIFAKRAMNYKNLYDPEHKLMRGKNEDGKFQSPFNPLKWGDAFTEGNSWHYTWSVFHDPQGLIDLMGGKDGFNQMMDSVFILPPVFDDSYYGGVIHEIREMQIMNMGNYAHGNQPIQHMLYMYNYSGQPWKAQHWIREVMDKLYTPAPDGYCGDEDNGQTSAWYVFSAMGFYPVCPGTDEYILGTPYFKQMKLHLENGKTVTISAPNNGDDKRYISSMTLNGKDHTKNYVTHEDLMNGASITFKMDSKPNEQRGTKETDFPYSFSNEFKKKK
B2 was tested, and the kcat/Km [4] was “Not Active”, the Km [5] was “Not Active” and the kcat [5] was “Not Active”.

B3: Alpha-1,2-mannosidase (BT_1769) (Bacteroides thetaiotaomicron), Q8A6V7 (protein)
chain: MKLTHILASAAIISTLSACNGSLQTADRTPVDYVNPYIGNISHLLVPTFPTIQLPNSMLRVYPERADYTSELLKGLPLIVTNHRERSAFNFSPYQGEKLRPVITYNYDNEHITPYSFDVELDDNRMKAEYALSHQSAIYRITYEADKPAYLIVNSRNGSIHANENFISGRQQLNDNTNVYVYIEAQEKPISAGILENGTIETSKDNAEGANACAAWRFADGTTTVNLRYGISFISEEQAEKNLHRELKDYNIKALAEAGRQIWNETLGRIQVEGGTEDDKTVFYSSFYRTFERPICMSEGGRYFSAFDGKVHEDNGTPFYTDDWIWDTYRAAHPLRTLIDQQKEEDIIASYLRMAEQMGNMWMPTFPEVTGDTRRMNSNHAVATVADALAKGLKVDTAKAYEACRKGIEEKTLAPWSGAPAGWLDNFYRENGYIPALRVDEPENDPNVHPFEKRQPVAVTLGTSYDQWCLSRIAQALNKKEEAEYYLKCSYNYRNLYNKETAFFHPKDKEGQWIEPFDYRFPGGMGAREYYGENNGWVYRWDVPHNVADLISLMGGNEQFIANLDRTFTEPLGRSKYAFYAKLPDHTGNVGQFSMANEPSLHVPYLYNYAGQPWKTQKRIRQMLKTWFRNDLMGIPGDEDGGGMTSFVVFSSLGFYPVTPGLPAYTIGSPLFTDAKIRLSNGAVFEIEAKNASTDNKYIQSATLNGKEWNKSWFSHDDLMSGGKLVLVMGNKPNKTWASGAEDVPPSLEIK
For B3, the kcat/Km [6] was “Not Active”, the Km [7] was “Not Active” and the kcat [7] was “Not Active”.

B4: Alpha-1,2-mannosidase (BT_2629) (Bacteroides thetaiotaomicron), Q8A4H0 (protein)
chain: MKTHFSFKHLLFLGGAVLYSLQSSAVKNPVDYVSTLIGTQSKFELSTGNTYPATALPWGMNFWTPQTGKMGDGWAYTYDADKIRGFKQTHQPSPWMNDYGQFAIMPITGGLVFDQDRRASWFSHKAEVAKPYYYKVYLADHDVTTELAPTERAVMFRFTYPETKNAYVIVDAFDKGSYVKVIPEENKIIGYSTKNSGGVPENFKNYFVIQFDKPFTFVSTVFENNILPNETEAKGNHTGAVIGFATKKGEIVHARVASSFISPEQAELNLKELGKNSFDQLVANGREIWNREMSKIEIEDDNIDNLRTFYSCLYRSMLFPRSFYEIDAKGQVMHYSPYNGEVRPGYMFTDTGFWDTFRCLFPFLNLMYPSMNQKMQEGLVNTYKESGFLPEWASPGHRDCMVGNNSASVVADAYIKGLRGYDIETLWEALKHGANAHLRGTASGRLGYESYNQLGYVANNIGIGQNVARTLEYAYNDWAIYTLGKKLGKPENEIDIYKKHALNYKNVYHPERKLMVGKDNKGVFNPNFDAVDWSGEFCEGNSWHWSFCVFHDPQGLINLMGGKKEFNAMMDSVFVISGKLGMESRGMIHEMREMQVMNMGQYAHGNQPIQHMVYLYNYSSEPWKAQYWIREIMNKLYTAGPDGYCGDEDNGQTSAWYVFSALGFYPVCPGTDEYIIGTPLFKSAKLHLENGKTITIKADNNQLDNRYIKEMKVNGKSQTRNFLTHDQLIKGANIQFQMSPVPNKQRGTTEKDVPYSLSFE
In the case of B4, the Km [8] is reported as “Not Active”, the kcat [8] is reported as “Not Active” and the kcat/Km [9] is reported as “Not Active”.

B5: Alpha-1,2-mannosidase (BT_2111) (Bacteroides thetaiotaomicron), Q8A5X5 (protein)
chain: MKRIPLSLFTFLFLLSGLCAAPTKTVWQIGEKNHSASELALSPDKYKEFLANDFGWEDRFYIIGLSSPQKDFPYVLPGPADHWGGTSYTAGIRTHVLNILFGMKEVPETDSWKLIIDLLDTHHELPALFKITINGKSWKYALPKGSGKSIDGDYSQIKPHTIEIPLNSGVIRKGSNSIALTSLEGSWILFDDIRLMGPDNAELNEVNKSVYLRDVKAADFQTTSPVAQPLLVDIEHLSGHPLLEVKVDGKKILEQRLEKGRYILEAPMPVVKSPKTSHYIISADGAILDKGMIRRAPHNTITLADYIDTRMGTAHSRWMIAPGTWMPFSMVKLSPDNQDSGWQSGYDPSFESIGTFSHIHEWTMAGLGIMPANGPLKTEIGSQSSLVKDANSYRSAIDKTSEETKVGYYKVDLTDYQIKAELTATSRCGFQRYTYPQDKDARVMIDLKIPSEYDYQIVEGSVKQTGARRIEGFSKQLSKNVWSADADQNYTIYFVIEFNKDIKKFGGWHDHTLWETDTMTAHYPQRFGCYAEFDTTDHPEVMVRSGISYVDMAGASNNLSNEITEPFGWNFEAVHKHQSDSWNNILNRVRIYSNDYREKVRFYTNLYRAFCRNTFSDADRRWVDAAGNIQKLDDPDAVALGCDAFWNTFWNLNQVWNLIAPEWSSRWVKSQLAMYDANGWLAKGPSGMKYIPVMVGEHEIPLLVSTYQMGIRNYDAEKMFRAIVKMQTTPAQRVANGFAGNRDLETYLQHQYVPADKGRFSNTLEYSYDDWTVSQLAKALGKEEYYRTFSNRGNWWKNAINPATGYAQMRYSNGEWEKNFDPFKSGANHHYVEGNAWQLTFFVPQNVPALTEIIGKELFIDRLSWGFKASEPWRYNAPGDQYWDFPVVQGNQQSMHFAFLFNWAGQPWQTQRWSRSIIDRYYGFDTSNAYLGDEDQGQMSAWFVMAALGLFQTDGGCNAEPVYELGSPLFEKIKIDLGKHFGRGKQFIIKASNTSRENKYIQSAKLNGKKLNSFKFPAKELLKGGTLELEMGDRPNKNWGIK
In the case of B5, the Km [10] is reported as “Not Active”, the kcat [10] is reported as “Not Active” and the kcat/Km [11] is reported as “Not Active”.
